NSD2 HMT inh – NSD2 histone methyltransferase inhibitors, primary screen, biochemical, AlphaScreen, single concentration, set 2; NSD2 peptide methylation, 120 min; inhibition, % at 12.5 µM; 310,000 compounds, 0.54% hits
Casp6 inh – human caspase-6 inhibitors, primary screen, biochemical, VEID-R110 fluorescence, single point, set 2 | purified caspase-6, Z-VEID-R110 cleavage fluorescence | inhibition, % at 12.5 µM | 350,000 compounds, 0.53% hits | AID 686996, 2013;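 active = mean inhibition across replicates at least about 35%, with every replicate also reaching that limit, limit read from the data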;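 also: 0% = median of neutral control wells and 100% = no fluorescence left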
NS3 helicase inh – inhibitors of HCV NS3 helicase, primary screen, biochemical, Cy5 molecular beacon fluorescence. NS3 helicase DNA unwinding. inhibition, % at 10.9 µM. 290,000 compounds, 0.56% hits. AID 1800, 2009;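 active = inhibition above the mean of all tested compounds plus 3 SD, set per campaign, cut at about 35% in these data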;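 also: 0% = DMSO wells and 100% = thioflavine S control wells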
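test system = hepatitis C virus NS3 helicase domain fragment enzyme | reagent = annealed dual-labelled DNA beacon duplex, ATP-started | times = 1 h at 25 °C | detection = Cy5 fluorescence, 0 and 60 min reads | read-out basis = percent inhibition from t60/t0 fluorescence ratio | control set = DMSO and thioflavine S | replication = one well per compound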
DNMT1 inh – human DNMT1 methyltransferase inhibitors, primary screen, biochemical, molecular beacon, fluorescence, HinP1I cleavage, uHTS; AID 588458, 2011; 360,000 compounds, 0.83% hits; inhibition (reported as % activation of signal), % at 10 µM; DNA (cytosine-5)-methyltransferase 1 (Homo sapiens), P26358
Target sequence (P26358 504-1616 limits assumed): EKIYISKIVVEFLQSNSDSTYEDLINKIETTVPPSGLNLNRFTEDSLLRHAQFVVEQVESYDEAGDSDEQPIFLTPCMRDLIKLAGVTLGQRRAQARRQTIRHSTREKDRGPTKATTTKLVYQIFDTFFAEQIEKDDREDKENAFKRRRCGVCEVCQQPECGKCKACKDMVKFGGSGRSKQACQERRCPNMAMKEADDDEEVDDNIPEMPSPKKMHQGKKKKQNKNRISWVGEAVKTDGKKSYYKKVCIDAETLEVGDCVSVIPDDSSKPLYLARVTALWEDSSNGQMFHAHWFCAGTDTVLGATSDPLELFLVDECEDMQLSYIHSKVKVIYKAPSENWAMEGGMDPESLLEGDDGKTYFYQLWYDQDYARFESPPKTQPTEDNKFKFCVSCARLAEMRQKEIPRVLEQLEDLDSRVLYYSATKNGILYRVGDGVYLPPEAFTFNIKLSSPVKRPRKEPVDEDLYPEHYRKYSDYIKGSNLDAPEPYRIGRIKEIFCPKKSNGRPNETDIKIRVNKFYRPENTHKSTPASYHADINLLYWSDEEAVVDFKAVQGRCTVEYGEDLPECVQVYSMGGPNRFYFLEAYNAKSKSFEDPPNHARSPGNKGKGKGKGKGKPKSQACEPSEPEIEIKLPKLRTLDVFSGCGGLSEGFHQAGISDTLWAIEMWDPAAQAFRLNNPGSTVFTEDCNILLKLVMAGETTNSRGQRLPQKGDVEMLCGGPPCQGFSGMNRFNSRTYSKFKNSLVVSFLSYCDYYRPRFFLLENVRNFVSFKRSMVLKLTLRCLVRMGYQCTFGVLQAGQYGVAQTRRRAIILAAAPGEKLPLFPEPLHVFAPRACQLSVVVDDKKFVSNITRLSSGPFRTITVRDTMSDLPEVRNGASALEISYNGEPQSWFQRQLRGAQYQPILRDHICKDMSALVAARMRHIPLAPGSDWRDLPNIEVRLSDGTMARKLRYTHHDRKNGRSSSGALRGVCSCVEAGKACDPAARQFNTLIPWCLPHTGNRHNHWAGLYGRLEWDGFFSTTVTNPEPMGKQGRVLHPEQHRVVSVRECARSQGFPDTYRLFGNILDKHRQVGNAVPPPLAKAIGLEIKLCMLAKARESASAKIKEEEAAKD
NS3 helicase cf – HCV NS3 helicase inhibitors, retest, confirmation, biochemical, Cy5 molecular beacon fluorescence, triplicate; shares compounds with NS3 helicase inh; 1,600 compounds, 31% hits; inhibition, % at 10.9 µM; NS3 helicase DNA unwinding;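 active = inhibition above the mean of all tested compounds plus 3 SD, cutoff set per campaign, cut at about 36% in these data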
DNA FID counter – compounds displacing fluorescent DNA intercalator, artefact control for HCV NS3 helicase inhibitor project, biochemical, FID fluorescence, triplicate | shares compounds with NS3 helicase inh | DNA fluorescent intercalator displacement | inhibition, % at 7.9 µM | 1,600 compounds, 4% hits; in the data active = inhibition above about 37%;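 also: 0% = vehicle and 100% = reference compound; higher means more displacement of ethidium bromide from the DNA hairpin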
An asterisk follows results filed as active; . = no result given. Shown are actives, neighbours in structure and some others; about 1.5% of the full set was active somewhere. Rule as the data show it, unless noted: active = inhibition above about 50%; inactive = the rest.

SMILES | NSD2 HMT inh | Casp6 inh | NS3 helicase inh | DNMT1 inh | others
CNC(=S)N(C)CCc1cc2c(c(OC)c1C=C1C(=O)NC(=O)NC1=O)OCO2 | 0 | 1 | -1 | -8
O=C1NC(=O)N(c2ccc(Cl)cc2)C(=O)/C1=C\c1ccc(Sc2nc3ccccc3[nH]2)o1 | 43 | 69* | 44* | 34 | NS3 helicase cf=76*;DNA FID counter=-7
Cc1ccc(N2C(=O)/C(=C/c3ccc(CN(CCC#N)S(C)(=O)=O)o3)C(=O)NC2=S)cc1C | . | . | 44* | . | NS3 helicase cf=66*;DNA FID counter=24
CC(C)(C)N1C(=O)NC(=O)/C(=C\c2ccc3c(c2)CCN3CCCCl)C1=O | 12 | 6 | 97* | -9 | NS3 helicase cf=-12;DNA FID counter=4
CN1CCN(c2ccc(S(C)(=O)=O)cc2[N+](=O)[O-])CC1 | 0 | 5 | 3 | 1
Cc1cc(/C=C2\C(=O)NC(=O)N(c3cccc(F)c3)C2=O)c(C)n1-c1ccc(C(=O)O)c(Cl)c1 | 9 | 24 | 16 | 60*
O=C1CNC[C@H]2[C@@H](c3ccc(Br)cc3)[C@@H](CO)N12 | . | 0 | . | .
COC(=O)[C@H]1[C@H](CO)[C@H]2Cn3c(ccc(-c4ccccc4)c3=O)[C@@H]1N2CCc1ccccc1 | . | 5 | . | .
CN1CCN(c2ccc([N+](=O)[O-])c3no[n+]([O-])c23)CC1 | 97* | 15 | -2 | 27
O=C1NC(=O)C(=Cc2cccc(OCCOc3ccccc3)c2)C(=O)N1 | 7 | 5 | 10 | -4
O=C(Cc1ccccn1)N1CC2(C1)[C@H](c1ccccc1)[C@@H](CO)N2Cc1ccccn1 | . | -1 | . | .
O=C(C(=C1N(Cc2ccc(Cl)nc2)CCN1Cc1ccc(Cl)nc1)[N+](=O)[O-])C(Cl)Cl | -1 | 36* | 0 | 3
CC=Cc1ccc2n(c1=O)C[C@H]1[C@H](CO)[C@@H](C(=O)O)[C@@H]2N1S(=O)(=O)c1ccccc1F (mixture of isomers) | . | -1 | . | .
COC(=O)[C@@H]1[C@@H](CO)[C@@H]2Cn3c(ccc(-c4cccnc4)c3=O)[C@H]1N2S(=O)(=O)c1ccccc1F | . | -1 | . | .
COc1ccc(/C=C2\C(=O)NC(=S)N(C)C2=O)cc1C | . | 46* | 3 | 94*
C=Cc1cc(OC)c2c(c1)c(=O)oc1c2cc(OC)c2c(O)ccc(C3OC(C)C(O)C(C)(O)C3O)c21 (stereo not drawn) | . | 53* | . | 62*
CC=Cc1ccc2n(c1=O)C[C@@H]1[C@@H](CO)[C@H](C(=O)O)[C@H]2N1S(=O)(=O)c1ccccc1C (mixture of isomers) | . | -1 | . | .
COc1ccc(/C=N\N=C(N)N)cc1 | 0 | -3 | 6 | 0
O=C(Cc1ccccc1)N1CCCCN2[C@H](CO)[C@@H](c3ccc(C#Cc4ccccc4)cc3)[C@@H]2C1 | . | 1 | . | .
CCOC(=O)[C@@H]1[C@@H]2NC(=S)N(C)[C@@]1(COCc1ccc(OC)cc1)Oc1ccccc12 | . | -3 | . | .
C[C@@H]1CN([C@@H](C)CO)C(=O)c2c(c3ccccc3n2C)-c2ccccc2CO[C@H]1CN(C)C(=O)Oc1ccccc1 | . | -1 | . | .
O=C1NC(=S)N(c2ccc(F)cc2)C(=O)/C1=C\c1ccoc1 | . | . | 28 | 85*
CC=Cc1ccc2n(c1=O)C[C@H]1[C@H](CO)[C@@H](C(=O)N(C)C)N[C@@H]21 (mixture of isomers) | . | 0 | . | .
Cc1cccc(S(=O)(=O)N2[C@@H]3Cn4c(ccc(-c5ccncc5)c4=O)[C@H]2[C@@H](C(=O)O)[C@@H]3CO)c1 | . | 4 | . | .
Cc1cc(/C=C2/C(=O)NC(=O)N(c3ccccc3)C2=O)c(C)n1-c1ccc(F)cc1 | -1 | . | 10 | 6
SMILES | NSD2 HMT inh | Casp6 inh | NS3 helicase inh | DNMT1 inh | others
CC[C@@H](CO)NC(=O)[C@@H]1C=C2c3cccc4[nH]cc(c34)C[C@H]2N(C)C1 | . | 62* | . | -5
C=CCN1C(=O)NC(=O)/C(=C/c2c(CCN(C)C(=O)c3ccccc3)cc3c(c2OC)OCO3)C1=O | . | 3 | 54* | 10 | NS3 helicase cf=-32;DNA FID counter=-17
COC(=O)[C@H]1[C@H](CO)[C@H]2Cn3c(ccc(-c4ccccc4F)c3=O)[C@@H]1N2 | . | -3 | . | .
NC(N)=N/N=C/c1ccc(N(c2ccccc2)c2ccccc2)cc1 | -56 | 63* | -51 | 14
Cc1ccc(OC(=O)N(C)C[C@@H]2OCc3ccccc3-c3c(n(C)c4ccccc34)C(=O)N([C@@H](C)CO)C[C@H]2C)cc1 | . | 1 | . | .
O=C(Cc1ccccc1)N1CCCCN2[C@H](CO)[C@@H](c3ccc(C#Cc4ccccc4)cc3)[C@H]2C1 | . | 54* | . | .
C/C=C/c1ccc(C2[C@@H]3CN(C(=O)c4cnccn4)C[C@H]2N3)cc1 (stereo partly drawn) | . | 0 | . | .
N#Cc1cccc(-c2ccc([C@H]3[C@H]4CN(C(=O)Cc5ccccc5)CCCCN4[C@H]3CO)cc2)c1 | . | 3 | . | .
O=C1NC(=S)N(c2ccc(F)cc2)C(=O)/C1=C/c1ccco1 | . | . | 35 | .
COC(=O)C1C=C2c3cccc4[nH]cc(c34)CC2N(C)C1 (stereo not drawn) | . | . | 3 | .
Cc1ccc(OCCOc2cccc(C=C3C(=O)NC(=O)NC3=O)c2)c(C)c1 | 4 | 7 | 29 | 52*
O=C1C2CCN(CC2)C12CC2c1ccc(C(F)(F)F)cc1 (stereo not drawn) | -3 | -5 | 39* | -1 | NS3 helicase cf=-8;DNA FID counter=20
O=C1NC(=O)C(=Cc2ccc(Sc3ccccc3)o2)C(=O)N1 | 8 | 5 | 9 | 12
CC[C@@H](CO)NC(=O)[C@@H]1C=C2c3cccc4c3c(cn4C)C[C@H]2N(C)C1 | . | 73* | -6 | 16
CN(C)C1C(=O)C(C(N)=O)=C(O)C2(O)C(=O)C3=C(O)c4c(O)cccc4C(C)(O)C3C(O)C12 (stereo not drawn) | . | 53* | 96* | 53* | NS3 helicase cf=10;DNA FID counter=19
CCC1CO/C(=C(\C(Cl)=C(Cl)Cl)[N+](=O)[O-])N1Cc1ccc(Cl)nc1 (stereo not drawn) | 3 | 3 | 21 | 0
O=C1NC(=O)C(=Cc2ccco2)C(=O)N1 | 14 | 29 | . | 82*
COC(=O)[C@H]1[C@H](CO)[C@H]2Cn3c(ccc(C4=CCCCC4)c3=O)[C@@H]1N2CC1CCCCC1 | . | -2 | . | .
CC(C)C[C@H]1C(=O)N2CCC[C@H]2[C@]2(O)O[C@](NC(=O)[C@@H]3C=C4c5cccc6[nH]cc(c56)C[C@H]4N(C)C3)(C(C)C)C(=O)N12 | . | . | . | -42
CCCCN1C(=O)/C(=C/c2ccc(N3CCCCCC3)cc2)C(=O)NC1=S | . | . | 39* | . | NS3 helicase cf=29;DNA FID counter=0

Compound activity (PubChem BioAssay)
